Converted amounts (≈) assume the structure as drawn.
How the values were obtained:
[1] = tested on: Leishmania donovani; experiment: Antileishmanial activity against Leishmania donovani amastigotes; format: functional, organism-based
Summary of the method: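 Intracellular L. donovani amastigotes tested in vitro, with sodium stibogluconate, pentamidine and amphotericin B as controls. IC50 (µg/mL) was obtained by nonlinear regression of the concentration–response curve using the four-parameter Hill equation.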

[2] = Cytotoxicity against mouse J774A1 cells by MTT assay; format: cell-based, J774.A1
Summary of the method: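 Mouse macrophage line J-774-A-1 tested for cytotoxicity. Viability was read by MTT assay. CC50 (µg/mL) was estimated by the Huber and Koella method.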

[3] = tested on: Leishmania donovani; experiment: Antileishmanial activity against Leishmania donovani promastigotes at 10 ug/mL; format: functional
Summary of the method: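 L. donovani promastigotes exposed in vitro to 10 µg/mL. Result expressed as percent inhibition.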

[4] = (§1) Selectivity index, ratio of CC50 for mouse J774A1 cells to IC50 for Leishmania donovani amastigotes; format: functional, J774.A1
Summary of the method: (§2)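 Computed as CC50 in the J-774-A-1 macrophage MTT assay divided by anti-amastigote IC50. The IC50 came from a four-parameter Hill fit of the concentration–response curve.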

[5] = tested on: Leishmania donovani; experiment: Antileishmanial activity against Leishmania donovani infected in hamster assessed inhibition of parasite growth at 40 mg/kg; format: functional
[6] = tested on: Leishmania donovani; experiment: Antileishmanial activity against Leishmania donovani infected in hamster assessed inhibition of parasite growth at 50 mg/kg, ip for 10 days; format: functional; conditions: 240 h, route intraperitoneal
Summary of the method: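 Hamster model (Mesocricetus auratus) infected with L. donovani. Dosed intraperitoneally at 50 mg/kg × 10. Read-out was percent inhibition of parasite growth.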

[7] = tested on: Leishmania donovani; experiment: Antileishmanial activity against Leishmania donovani infected in hamster assessed inhibition of parasite growth at 20 mg/kg; format: functional, organism-based; parameters: dose 20 mg/kg
[8] = tested on: J774.A1; experiment: as §1; format: functional; summary of the method: as §2
[9] = tested on: Leishmania donovani; experiment: Antileishmanial activity against Leishmania donovani promastigotes; format: functional, organism-based
[10] = tested on: Leishmania donovani; experiment: Antileishmanial activity against Leishmania donovani infected in hamster assessed inhibition of parasite growth at 8 mg/kg, iv for 5 days; format: functional; conditions: 120 h
[11] = Leishmania donovani, read-out: IC50

IC50 [1, 11] [µg/mL] | IC50 [1] | IC50 [9] [µg/mL] | Molecule | CC50 [2] [µg/mL] | inhibition at 10 µg/mL [3] [%] | Ratio CC50/IC50 [4] | inhibition in vivo at 40 mg/kg [5] [%] | inhibition in vivo at 50 mg/kg [6] [%] | inhibition [7] [%] | Ratio CC50/IC50 [8] | inhibition in vivo at 8 mg/kg [10] [%]
3.71 (≈ 12 µM) | – | – | O=[N+]([O-])c1ccc(OC(Cn2ccnc2)c2ccccc2)cc1 (stereo unspecified) | 25.2 (≈ 81.5 µM) | 95.5 | 6.79 | – | – | – | – | –
5.62 (≈ 16.6 µM) | – | – | O=[N+]([O-])c1ccc(OC(COc2ccccc2)Cn2ccnc2)cc1 (stereo unspecified) | 28.1 (≈ 82.9 µM) | 93.8 | 5 | – | – | – | – | –
2.05 (≈ 6.17 µM) | – | – | FC(F)(F)c1ccc(OC(Cn2ccnc2)c2ccccc2)cc1 (stereo unspecified) | 28.4 (≈ 85.6 µM) | 98.6 | 13.85 | – | 46 | – | – | –
0.47 (≈ 1.36 µM) | – | – | FC(F)(F)c1ccc(OC(CCn2ccnc2)c2ccccc2)cc1 (stereo unspecified) | 17.2 (≈ 49.8 µM) | 100 | 36.68 | – | 60 | – | – | –
0.56 (≈ 1.55 µM) | – | – | FC(F)(F)c1ccc(OC(COc2ccccc2)Cn2ccnc2)cc1 (stereo unspecified) | 17.9 (≈ 49.3 µM) | 100 | 31.89 | – | 58 | – | – | –
2.76 (≈ 8.43 µM) | – | – | O=[N+]([O-])c1ccc(OC(Cn2ccnc2)c2ccccc2)c(F)c1 (stereo unspecified) | 21.2 (≈ 64.9 µM) | 94.6 | 7.69 | – | – | – | – | –
1.85 (≈ 5.13 µM) | – | – | C[C@@H](Cn1ccnc1)[C@@H](Oc1ccc(C(F)(F)F)cc1)c1ccccc1 (relative stereo) | 21.7 (≈ 60.3 µM) | 100 | 11.75 | – | – | – | – | –
2.25 (≈ 7.27 µM) | – | – | O=[N+]([O-])c1ccccc1OC(Cn1ccnc1)c1ccccc1 (stereo unspecified) | 25.1 (≈ 81.3 µM) | 97.5 | 11.17 | – | – | – | – | –
3.82 (≈ 11.8 µM) | – | – | O=[N+]([O-])c1ccc(OC(CCn2ccnc2)c2ccccc2)cc1 (stereo unspecified) | 25.1 (≈ 77.6 µM) | 99 | 6.57 | – | – | – | – | –
0.48 (≈ 1.48 µM) | – | – | O=[N+]([O-])c1ccccc1OC(CCn1ccnc1)c1ccccc1 (stereo unspecified) | 18 (≈ 55.5 µM) | 100 | – | – | 52 | – | – | –
8.08 (≈ 28.4 µM) | – | – | CC(CCn1ccnc1)Oc1ccc(C(F)(F)F)cc1 (stereo unspecified) | 7.5 (≈ 26.4 µM) | 100 | 0.88 | – | – | – | – | –

The remaining lines, values behind:

Molecule | IC50 [1, 11] [µg/mL] | IC50 [1] | IC50 [9] [µg/mL] | CC50 [2] [µg/mL] | inhibition at 10 µg/mL [3] [%] | Ratio CC50/IC50 [4] | inhibition in vivo at 40 mg/kg [5] [%] | inhibition in vivo at 50 mg/kg [6] [%] | inhibition [7] [%] | Ratio CC50/IC50 [8] | inhibition in vivo at 8 mg/kg [10] [%]
N=C(N)c1ccc(OCCCCCOc2ccc(C(=N)N)cc2)cc1 [PENTAMIDINE] | 12.1 (≈ 35.6 µM) | – | – | – | – | – | 92 | – | – | – | –
O=[N+]([O-])c1ccc(OC(COc2ccccc2)Cn2ccnc2)c(F)c1 (stereo unspecified) | 5.13 (≈ 14.4 µM) | – | – | 29.6 (≈ 82.8 µM) | 98.2 | 5.76 | – | – | – | – | –
CC(CCn1ccnc1)Oc1ccc([N+](=O)[O-])cc1C(F)(F)F (stereo unspecified) | 9.97 (≈ 30.3 µM) | – | – | 7.73 (≈ 23.5 µM) | 100 | 0.97 | – | – | – | – | –
CC(CCn1ccnc1)Oc1ccccc1[N+](=O)[O-] (stereo unspecified) | 8.43 (≈ 32.3 µM) | – | – | > 100 | 100 | >11.86 | – | – | – | – | –
O=[N+]([O-])c1ccc(OC(CCn2ccnc2)c2ccccc2)c(F)c1 (stereo unspecified) | 2.83 (≈ 8.29 µM) | – | – | 25.1 (≈ 73.5 µM) | 96.3 | 8.86 | – | – | – | – | –
sodium stibogluconate | – | – | – | – | – | – | – | – | 84.1 | 6.38 | –
CC(CCn1ccnc1)Oc1ccc([N+](=O)[O-])cc1 (stereo unspecified) | – | Not Active | – | 24.1 (≈ 92.2 µM) | 100 | – | – | – | – | – | –
CC(CCn1ccnc1)Oc1ccc([N+](=O)[O-])cc1F (stereo unspecified) | – | Not Active | – | 15 (≈ 53.7 µM) | 100 | – | – | – | – | – | –
C[C@@H]1[C@H](O)[C@@H](C)/C=C/C=C/C=C/C=C/C=C/C=C/C=C/[C@H](O[C@@H]2O[C@H](C)[C@@H](O)[C@H](N)[C@@H]2O)C[C@@H]2O[C@](O)(C[C@@H](O)C[C@@H](O)[C@H](O)CC[C@@H](O)C[C@@H](O)CC(=O)O[C@H]1C)C[C@H](O)[C@H]2C(=O)O [AMPHOTERICIN B] | 0.05 (≈ 0.0541 µM) | – | 0.008 (≈ 0.00866 µM) | 7.24 (≈ 7.83 µM) | – | 144.8 | – | – | – | – | 92.2
O=[N+]([O-])c1ccccc1OC(COc1ccccc1)Cn1ccnc1 (stereo unspecified) | 4.82 (≈ 14.2 µM) | – | – | 36.2 (≈ 107 µM) | 95.5 | 7.51 | – | – | – | – | –
C[C@@H](Cn1ccnc1)[C@@H](Oc1ccccc1[N+](=O)[O-])c1ccccc1 (relative stereo) | 2.27 (≈ 6.73 µM) | – | – | 22.1 (≈ 65.7 µM) | 95 | 9.75 | – | – | – | – | –

From ChEMBL document CHEMBL1153117, “Synthesis of substituted aryloxy alkyl and aryloxy aryl alkyl imidazoles as antileishmanial agents” (Bioorg Med Chem Lett, 2010)
